Data set [1] is described as follows: Selectivity index, ratio of IC50 for african green monkey Vero cells to IC50 for human K562 cells. It is filed as toxicity. The settings on record: Vero cells versus K562 cells, read-out: Ratio IC50.
Data set [2] is described as follows: Antiinflammatory activity in mouse peritoneal macrophage assessed as inhibition of LPS-induced TNFalpha production at 10 ug/ml relative to control. Set-up: scale not given: the % may be the effect or the level left. It is filed as functional. To be noted: dose 10 µg/ml.
Data set [3] in a line: Hepatotoxicity in Swiss albino mouse assessed as serum protein level at 5 mg/kg, po administered for 7 days (reference value: 5.73 +/- 0.21 mg/ml). The data set is classed as toxicity, organism-based. To be noted: in vivo, 168 h, time 7 day. A digest of the protocol:
(§1)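 Single acute oral dose (5, 50, 300 or 1000 mg/kg) given to Swiss albino mice, n = 6, with 7-day observation. At the end, haematological and serum biochemical parameters were measured. Compared with untreated controls; mean ± SE, ANOVA, p < 0.05.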

A short description of data set [4]: Hepatotoxicity in Swiss albino mouse assessed as SGOT level at 1000 mg/kg, po administered for 7 days (reference value: 31.51 +/- 6.31 U/L). It is filed as toxicity, organism-based. The settings on record: in vivo, 168 h, time 7 day. The method in brief:
as §1

Data set [5] is described as follows: Toxicity in Swiss albino mouse assessed as change in absolute kidney weight at 5 to 1000 mg/kg, po administered for 7 days. The data set is classed as organism-based. To be noted: in vivo, 168 h, dose 5-1000 mg/kg, time 7 day.
A short description of data set [6]: Hepatotoxicity in Swiss albino mouse assessed as SGOT level at 50 mg/kg, po administered for 7 days (reference value: 31.51 +/- 6.31 U/L). It is filed as toxicity, organism-based. The settings on record: in vivo, 168 h, time 7 day. The method in brief:
as §1

A short description of data set [7]: Hepatotoxicity in Swiss albino mouse assessed as albumin level at 1000 mg/kg, po administered for 7 days (reference value: 4.12 +/- 0.17 g/dl). The data set is classed as toxicity, organism-based. The settings on record: in vivo, 168 h, time 7 day. The method in brief: as §1
A short description of data set [8]: Hepatotoxicity in Swiss albino mouse assessed as serum protein level at 300 mg/kg, po administered for 7 days (reference value: 5.73 +/- 0.21 mg/ml). It is filed as toxicity, organism-based. To be noted: in vivo, 168 h, time 7 day. A digest of the protocol: as §1

With `COc1cc(C2/C(=C/c3ccc(/C=C/C(=O)NO)cc3)C(=O)c3cc(OC)c(OC)c(OC)c32)cc(OC)c1OC` (stereo not drawn), the selectivity ratio in data set [1] is 30.7. For the same compound, the Activity is 29.22% in data set [2]; 5.44 mg/mL in data set [3]; 33.4 U/L in data set [4]; “Non-Toxic” in data set [5]; 33.67 U/L in data set [6]; 4.53 g/dL in data set [7]. In data set [8], the Activity amounted to 5.45 mg/mL.
